Test results from ChEMBL document CHEMBL4152256, “Structure-activity relationship of new antimalarial 1-aryl-3-susbtituted propanol derivatives: Synthesis, preliminary toxicity profiling, parasite life cycle stage studies, target exploration, and targeted delivery” (Eur J Med Chem, 2018).
Calls of active or inactive are those of the source. The calls are words filed in the database; no cut-off is given here.

How the values were obtained:
[1] = test system: Plasmodium falciparum; experiment: Antiplasmodial activity against Plasmodium falciparum FCR-3 sporozoites infected in human primary hepatocytes treated simultaneously with infection by DAPI staining based HCS analysis; assay type: functional, organism-based, FCR-3/Gambia
[2] = Selectivity index, ratio of CC50 for human HepG2A16 cells to IC50 for GFP-fused Plasmodium berghei sporozoites infected in human HepG2A16 cells; assay type: toxicity, cell-based; conditions: read-out: Ratio CC50/IC50
In short: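 HepG2-A16 cells were grown at 3 × 10^4 per well on collagen and infected with GFP P. berghei sporozoites (5 × 10^3 to 1 × 10^4 per well) from A. stephensi salivary glands. Compounds were added at infection, from 10 µg/mL top plus seven serial dilutions, and refreshed at 3 h and then every 24 h. After 40 h at 37 °C, EEFs were methanol-fixed, anti-Hsp70 immunolabelled and counted by high-content imaging. SI = HepG2 CC50 / liver-stage IC50.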

[3] = test system: Plasmodium falciparum; experiment: Antiplasmodial activity against Plasmodium falciparum 3D7 ring stage forms infected in immunoliposome encapsulated compound pre-loaded human RBC by [3H]-hypoxanthine incorporation assay; assay type: functional, organism-based; conditions: 3D7, Erythrocyte
[4] = test system: Plasmodium falciparum; experiment: (§1) Ratio of IC50 for antiplasmodial activity against Plasmodium falciparum 3D7 ring stage forms infected in immunoliposome encapsulated compound pre-loaded human RBC by [3H]-hypoxanthine incorporation assay to IC50 for antiplasmodial activity against Plasmodium falciparum 3D7 ring stage forms infected in human non-washed human RBC containing full drug dosages by [3H]-hypoxanthine incorporation assay; assay type: functional
[5] = test system: Plasmodium falciparum; experiment: Antiplasmodial activity against chloroquine-sensitive Plasmodium falciparum 3D7 ring forms infected in human RBC using compound encapsulated in to immunoliposome targeted to GPA incubated for 15 mins followed by compound removal and further incubation for 48 hrs by [3H]-hypoxanthine incorporation assay; assay type: functional, organism-based; conditions: 3D7, Erythrocyte
[6] = Drug encapsulation in liposomes assessed as encapsulation efficiency in citrate/phosphate buffered measured after buffer exchange with PBS by UV/Vis spectroscopy relative to untreated control; assay type: physicochemical; conditions: artificial membrane
In short: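 Compound loaded into DSPC:cholesterol:DSPE-PEG2000-Mal:DOPE-Rho (84.5:10:5:0.5) liposomes using a citrate (pH 4.0)/PBS pH gradient. Drug measured by UV/vis after SDS disruption at each step: citrate liposomes, after buffer exchange to PBS (chloroquine added to preformed liposomes here), and after ultracentrifugation. Encapsulation efficiency = % of drug that is encapsulated out of total drug in the sample.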

[7] = test system: Plasmodium falciparum; experiment: Antiplasmodial activity against chloroquine-sensitive Plasmodium falciparum 3D7 late forms infected in human RBC incubated for 15 mins followed by compound removal and further incubation for 48 hrs by [3H]-hypoxanthine incorporation assay; assay type: functional, organism-based; conditions: 3D7, Erythrocyte
[8] = test system: Plasmodium falciparum; experiment: as §1, with “late” for “ring”; assay type: functional
[9] = molecular target: T1, HSP90 (Plasmodium falciparum 3D7) (UniProt Q8IL32); experiment: Binding affinity to Plasmodium falciparum HSP90 nucleotide binding domain at 0.5 mM by SYPRO orange dye based DSF analysis
T1 sequence (whole entry): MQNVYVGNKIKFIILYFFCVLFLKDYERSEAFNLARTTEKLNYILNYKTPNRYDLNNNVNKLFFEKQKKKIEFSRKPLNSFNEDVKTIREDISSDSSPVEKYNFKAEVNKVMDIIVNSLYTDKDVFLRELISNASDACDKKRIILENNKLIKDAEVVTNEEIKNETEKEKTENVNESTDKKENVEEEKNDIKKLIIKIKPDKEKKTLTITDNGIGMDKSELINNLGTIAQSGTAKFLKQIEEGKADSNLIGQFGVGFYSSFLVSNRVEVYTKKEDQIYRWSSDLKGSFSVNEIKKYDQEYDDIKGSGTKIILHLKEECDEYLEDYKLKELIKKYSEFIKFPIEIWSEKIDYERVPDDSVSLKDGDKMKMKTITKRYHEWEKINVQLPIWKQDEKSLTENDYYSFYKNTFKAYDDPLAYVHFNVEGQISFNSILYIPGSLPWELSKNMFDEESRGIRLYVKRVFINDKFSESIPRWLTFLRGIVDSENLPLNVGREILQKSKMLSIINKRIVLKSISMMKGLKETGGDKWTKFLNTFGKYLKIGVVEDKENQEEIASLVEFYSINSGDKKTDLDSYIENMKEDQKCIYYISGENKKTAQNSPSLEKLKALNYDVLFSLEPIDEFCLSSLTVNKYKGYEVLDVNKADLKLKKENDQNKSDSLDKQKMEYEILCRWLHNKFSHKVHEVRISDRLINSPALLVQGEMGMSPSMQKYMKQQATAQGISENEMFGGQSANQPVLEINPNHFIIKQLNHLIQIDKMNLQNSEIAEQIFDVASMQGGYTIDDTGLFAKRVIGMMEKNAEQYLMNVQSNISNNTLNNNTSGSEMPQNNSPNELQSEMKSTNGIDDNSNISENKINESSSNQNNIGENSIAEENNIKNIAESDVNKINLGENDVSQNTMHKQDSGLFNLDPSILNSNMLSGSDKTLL
In short: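 Recombinant P. falciparum Hsp90 or GRP94 nucleotide-binding domain (0.05–0.2 mg/mL, optimized per protein) in 25 mM HEPES pH 7.5, 250 mM NaCl. Compound final concentration was 0.5 mM, with SYPRO Orange at 1:1000. Samples were heated from 18 to 90 °C at 1 °C/min. Tm was taken as the Boltzmann-fit inflection point. ΔTm = Tm with ligand minus Tm without, and shifts beyond ±1 °C were counted significant.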

[10] = molecular target: T1, HSP90 (Plasmodium falciparum 3D7); experiment: Binding affinity to Plasmodium falciparum HSP90 nucleotide binding domain by SPR analysis
In short: (§2)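 Purified PfHsp90 and PfGRP94 nucleotide-binding domains were amine-coupled to a CM5 chip (3000 and 7000 RU, respectively), with a blank reference surface. Seven compound concentrations (0.4 nM–1 mM) were injected in triplicate at 30 µL/min, 25 °C, in random order. Running buffer: 10 mM HEPES pH 7.4, 150 mM NaCl, 0.005% P20, 1% DMSO, 2 mM MgCl2. Kd came from double-referenced sensorgrams.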

[11] = test system: Plasmodium falciparum; experiment: Binding affinity to Plasmodium falciparum GRP94 nucleotide binding domain by SPR analysis; in short: as §2
[12] = Genotoxicity in Salmonella typhimurium TA1535 harboring pSK1002 assessed as survival at 0.0005 mg/ml in absence of Sprague-Dawley rat liver S9 fraction after by SOS/umu assay relative to control; assay type: toxicity, organism-based; conditions: salmonella enterica subsp. enterica serovar typhimurium, read-out: Survival
[13] = Genotoxicity in Salmonella typhimurium TA1535 harboring pSK1002 assessed as umu gene induction at 0.0005 mg/ml in absence of Sprague-Dawley rat liver S9 fraction after by SOS/umu assay relative to control; assay type: toxicity, organism-based; conditions: salmonella enterica subsp. enterica serovar typhimurium, read-out: FC
[14] = Genotoxicity in Salmonella typhimurium TA1535 harboring pSK1002 assessed as umu gene induction at 0.0005 mg/ml in presence of Sprague-Dawley rat liver S9 fraction after by SOS/umu assay relative to control; assay type: toxicity, organism-based; conditions: salmonella enterica subsp. enterica serovar typhimurium, read-out: FC
[15] = Genotoxicity in Salmonella typhimurium TA1535 harboring pSK1002 assessed as survival at 1 mg/ml in presence of Sprague-Dawley rat liver S9 fraction after by SOS/umu assay relative to control; assay type: toxicity, organism-based; conditions: salmonella enterica subsp. enterica serovar typhimurium, read-out: Survival
[16] = Genotoxicity in Salmonella typhimurium TA1535 harboring pSK1002 assessed as umu gene induction at 1 mg/ml in presence of Sprague-Dawley rat liver S9 fraction after by SOS/umu assay relative to control; assay type: toxicity, organism-based; conditions: salmonella enterica subsp. enterica serovar typhimurium, read-out: FC

With `N#Cc1ccc(N2CCC(NCCC(O)c3ccc(F)c4ccccc34)CC2)c(C(F)(F)F)c1` (stereo in doubt; 72) the IC50 [1] was “Not Active”, the selectivity ratio [2] was 2.3 and the IC50 [3] was 514 nM. For the same molecule, the “Ratio IC50” value [4] was 2.8, the IC50 [5] was 146 nM and the Activity [6] was 77.2%. The IC50 [7] was 916 nM and the “Ratio IC50” value [8] was 1.5.

With `N#Cc1ccc(N2CCC(NCCC(O)c3ccc(F)c4ccccc34)CC2)c(Br)c1` (stereo not drawn) the Activity [9] was “inactive”, the Activity [10] was “inactive” and the Activity [11] was “inactive”.

In the case of `OC(CCN1CCN(C(c2ccccc2)c2ccccc2)CC1)c1ccc(F)c(F)c1` (stereo not drawn), the viability at 0.0005 mg/ml [12] is reported as 110%, the fold induction at 0.0005 mg/ml [13] is reported as 0.7 and the fold induction at 0.0005 mg/ml [14] is reported as 1.

Work on `OC(CCN1CCN(c2ccccc2C(F)(F)F)CC1)c1ccc(F)cc1` (stereo not drawn) yielded a viability at 1 mg/ml [15] of 97% and a fold induction at 1 mg/ml [16] of 0.3.

In the case of `N#Cc1ccc(N2CCC(NCCC(O)c3ccc(F)c4ccccc34)CC2)c(Cl)c1` (stereo not drawn), the IC50 [1] is reported as “Not Active”, the selectivity ratio [2] is reported as 2.3 and the Activity [9] is reported as “inactive”. For the same molecule, the Activity [10] was “inactive” and the Activity [11] was “inactive”.

For `OC(CCN1CCN(C(c2ccccc2)c2ccccc2)CC1)c1ccc(F)c2ccccc12` (stereo not drawn), the IC50 [1] was “Not Active”, the selectivity ratio [2] was 3.7 and the Activity [9] was “inactive”. For the same molecule, the Activity [10] was “inactive” and the Activity [11] was “inactive”.

With `COc1ccccc1C1=CCN(CCC(O)c2ccc(F)cc2)CC1` (stereo not drawn) the viability at 1 mg/ml [15] was 32.2% and the fold induction at 1 mg/ml [16] was 1.

With `OC(CCN1CCN(c2ccccc2C(F)(F)F)CC1)c1ccc(F)c2ccccc12` (stereo in doubt; 55) the viability at 1 mg/ml [15] was 164% and the fold induction at 1 mg/ml [16] was 0.4.

For `COc1ccccc1N1CCN(CCC(O)c2ccc(F)c3ccccc23)CC1` (stereo not drawn), the Activity [9] was “inactive”, the Activity [10] was “inactive” and the Activity [11] was “inactive”.
